Results: ChEMBL document CHEMBL2424622, “Development of amino-pyrimidine inhibitors of c-Jun N-terminal kinase (JNK): kinase profiling guided optimization of a 1,2,3-benzotriazole lead” (Bioorg Med Chem Lett, 2013)

Experiments:
[1] = target: Mitogen-activated protein kinase kinase kinase 10 (Homo sapiens) (UniProt Q02779); test: Competitive binding affinity to MLK2 (unknown origin) at 10 uM in presence of ATP relative to control
[2] = target: Serine/threonine-protein kinase 24 (Homo sapiens) (UniProt Q9Y6E0); test: Competitive binding affinity to MST3 (unknown origin) at 10 uM in presence of ATP relative to control
Serine/threonine-protein kinase 24 (Homo sapiens), sequence (Q9Y6E0 whole entry, looked up): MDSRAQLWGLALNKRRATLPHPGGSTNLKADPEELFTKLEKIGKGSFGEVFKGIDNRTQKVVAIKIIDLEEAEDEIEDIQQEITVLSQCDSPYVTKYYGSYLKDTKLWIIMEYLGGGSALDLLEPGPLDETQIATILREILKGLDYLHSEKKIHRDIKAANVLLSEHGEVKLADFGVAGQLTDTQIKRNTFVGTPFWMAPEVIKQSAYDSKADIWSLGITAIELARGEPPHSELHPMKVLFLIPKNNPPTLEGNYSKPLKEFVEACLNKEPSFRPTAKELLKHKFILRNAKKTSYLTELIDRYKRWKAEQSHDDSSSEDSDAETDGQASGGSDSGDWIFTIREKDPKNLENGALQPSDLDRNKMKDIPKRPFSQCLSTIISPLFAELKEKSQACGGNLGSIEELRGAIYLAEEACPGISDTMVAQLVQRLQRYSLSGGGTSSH

[3] = target: Cyclin-dependent kinase 8 (Homo sapiens) (UniProt P49336); test: Competitive binding affinity to CDK8 (unknown origin) at 10 uM in presence of ATP relative to control
Cyclin-dependent kinase 8 (Homo sapiens), sequence (P49336 whole entry, the tested form may be a part): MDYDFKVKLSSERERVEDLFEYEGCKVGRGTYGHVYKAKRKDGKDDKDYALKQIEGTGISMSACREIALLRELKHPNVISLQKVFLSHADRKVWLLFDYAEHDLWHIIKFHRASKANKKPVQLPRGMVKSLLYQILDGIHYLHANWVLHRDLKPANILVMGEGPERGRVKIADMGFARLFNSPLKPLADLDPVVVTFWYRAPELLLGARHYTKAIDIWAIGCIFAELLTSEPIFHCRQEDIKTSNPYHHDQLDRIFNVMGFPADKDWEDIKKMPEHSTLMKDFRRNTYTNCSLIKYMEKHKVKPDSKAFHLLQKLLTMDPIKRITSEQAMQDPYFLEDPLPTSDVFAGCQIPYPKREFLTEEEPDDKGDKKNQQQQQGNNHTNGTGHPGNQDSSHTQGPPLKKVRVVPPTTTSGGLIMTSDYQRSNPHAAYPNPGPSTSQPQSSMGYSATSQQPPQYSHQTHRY

[4] = tested on: eIF-2-alpha kinase GCN2 (Homo sapiens), Q9P2K8 [S808G]; test: Competitive binding affinity to GCN2 kinase domain 2 S808G mutant (unknown origin) at 10 uM in presence of ATP relative to control
eIF-2-alpha kinase GCN2 (Homo sapiens), Q9P2K8 [S808G], sequence (Q9P2K8 whole entry S808G, the tested form may be a part): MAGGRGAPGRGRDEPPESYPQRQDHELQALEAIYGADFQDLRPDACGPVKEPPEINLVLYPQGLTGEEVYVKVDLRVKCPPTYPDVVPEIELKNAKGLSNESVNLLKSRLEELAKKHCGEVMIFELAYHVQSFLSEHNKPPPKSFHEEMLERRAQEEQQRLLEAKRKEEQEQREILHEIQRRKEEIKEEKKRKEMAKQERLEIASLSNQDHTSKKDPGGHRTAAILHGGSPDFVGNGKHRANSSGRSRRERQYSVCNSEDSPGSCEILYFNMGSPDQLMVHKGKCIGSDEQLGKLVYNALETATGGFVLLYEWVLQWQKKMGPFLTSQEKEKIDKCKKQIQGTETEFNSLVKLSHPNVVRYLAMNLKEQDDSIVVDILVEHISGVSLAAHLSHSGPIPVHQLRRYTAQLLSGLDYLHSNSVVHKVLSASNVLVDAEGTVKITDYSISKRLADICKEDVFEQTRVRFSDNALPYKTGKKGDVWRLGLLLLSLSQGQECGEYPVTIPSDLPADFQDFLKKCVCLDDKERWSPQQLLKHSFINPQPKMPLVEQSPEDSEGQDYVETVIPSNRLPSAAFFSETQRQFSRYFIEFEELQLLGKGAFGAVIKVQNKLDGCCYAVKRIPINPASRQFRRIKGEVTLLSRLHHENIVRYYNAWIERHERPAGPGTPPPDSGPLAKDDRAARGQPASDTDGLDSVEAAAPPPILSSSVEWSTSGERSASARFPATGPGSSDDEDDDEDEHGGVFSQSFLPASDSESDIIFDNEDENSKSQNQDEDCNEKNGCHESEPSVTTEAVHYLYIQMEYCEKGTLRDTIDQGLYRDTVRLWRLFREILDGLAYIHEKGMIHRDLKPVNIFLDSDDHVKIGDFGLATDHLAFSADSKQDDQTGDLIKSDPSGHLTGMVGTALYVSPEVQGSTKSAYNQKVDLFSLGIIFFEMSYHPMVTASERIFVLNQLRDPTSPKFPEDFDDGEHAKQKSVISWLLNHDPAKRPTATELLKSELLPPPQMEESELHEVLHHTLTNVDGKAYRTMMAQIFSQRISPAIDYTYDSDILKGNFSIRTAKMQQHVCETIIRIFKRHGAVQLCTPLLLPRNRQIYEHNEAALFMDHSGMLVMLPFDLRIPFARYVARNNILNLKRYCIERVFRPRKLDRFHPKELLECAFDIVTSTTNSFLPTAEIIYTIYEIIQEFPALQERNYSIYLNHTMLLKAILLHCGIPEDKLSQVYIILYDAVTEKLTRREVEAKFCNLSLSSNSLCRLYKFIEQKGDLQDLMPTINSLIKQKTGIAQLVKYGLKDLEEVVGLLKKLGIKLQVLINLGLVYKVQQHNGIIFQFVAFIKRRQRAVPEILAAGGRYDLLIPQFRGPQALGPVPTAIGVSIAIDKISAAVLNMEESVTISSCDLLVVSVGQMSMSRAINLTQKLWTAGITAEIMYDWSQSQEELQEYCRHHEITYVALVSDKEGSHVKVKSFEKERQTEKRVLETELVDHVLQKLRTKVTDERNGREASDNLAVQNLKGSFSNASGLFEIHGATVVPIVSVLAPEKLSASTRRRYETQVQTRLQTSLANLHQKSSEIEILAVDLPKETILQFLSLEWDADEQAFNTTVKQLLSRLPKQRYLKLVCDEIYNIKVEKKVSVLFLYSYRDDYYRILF
Summary of the method: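 In vitro ATP-site competition binding format, run as one member of a diverse 128-kinase profiling panel. Each compound was tested at a single concentration across the whole panel.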

[5] = target: T1, MAP kinase-activated protein kinase 5 (Homo sapiens) (UniProt Q8IW41); test: Competitive binding affinity to MAPKAPK5 (unknown origin) at 10 uM in presence of ATP relative to control
T1 sequence (whole entry): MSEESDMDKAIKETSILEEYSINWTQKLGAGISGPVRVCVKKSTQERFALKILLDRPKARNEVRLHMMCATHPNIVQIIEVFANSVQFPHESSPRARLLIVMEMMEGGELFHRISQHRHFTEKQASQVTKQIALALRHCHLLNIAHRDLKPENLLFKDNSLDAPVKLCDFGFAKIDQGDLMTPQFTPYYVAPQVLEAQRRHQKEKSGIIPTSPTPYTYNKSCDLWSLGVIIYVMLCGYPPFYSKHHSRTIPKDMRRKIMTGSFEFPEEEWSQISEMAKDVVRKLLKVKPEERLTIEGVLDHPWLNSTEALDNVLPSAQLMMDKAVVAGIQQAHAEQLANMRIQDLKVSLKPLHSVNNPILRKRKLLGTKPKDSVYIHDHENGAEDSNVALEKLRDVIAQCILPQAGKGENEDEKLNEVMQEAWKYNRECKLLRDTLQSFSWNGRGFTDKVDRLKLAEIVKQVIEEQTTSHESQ

[6] = target: Mitogen-activated protein kinase kinase kinase 12 (DLK) (Homo sapiens) (UniProt Q12852); test: Competitive binding affinity to DLK (unknown origin) at 10 uM in presence of ATP relative to control
Mitogen-activated protein kinase kinase kinase 12 (DLK) (Homo sapiens), sequence (Q12852 whole entry, looked up): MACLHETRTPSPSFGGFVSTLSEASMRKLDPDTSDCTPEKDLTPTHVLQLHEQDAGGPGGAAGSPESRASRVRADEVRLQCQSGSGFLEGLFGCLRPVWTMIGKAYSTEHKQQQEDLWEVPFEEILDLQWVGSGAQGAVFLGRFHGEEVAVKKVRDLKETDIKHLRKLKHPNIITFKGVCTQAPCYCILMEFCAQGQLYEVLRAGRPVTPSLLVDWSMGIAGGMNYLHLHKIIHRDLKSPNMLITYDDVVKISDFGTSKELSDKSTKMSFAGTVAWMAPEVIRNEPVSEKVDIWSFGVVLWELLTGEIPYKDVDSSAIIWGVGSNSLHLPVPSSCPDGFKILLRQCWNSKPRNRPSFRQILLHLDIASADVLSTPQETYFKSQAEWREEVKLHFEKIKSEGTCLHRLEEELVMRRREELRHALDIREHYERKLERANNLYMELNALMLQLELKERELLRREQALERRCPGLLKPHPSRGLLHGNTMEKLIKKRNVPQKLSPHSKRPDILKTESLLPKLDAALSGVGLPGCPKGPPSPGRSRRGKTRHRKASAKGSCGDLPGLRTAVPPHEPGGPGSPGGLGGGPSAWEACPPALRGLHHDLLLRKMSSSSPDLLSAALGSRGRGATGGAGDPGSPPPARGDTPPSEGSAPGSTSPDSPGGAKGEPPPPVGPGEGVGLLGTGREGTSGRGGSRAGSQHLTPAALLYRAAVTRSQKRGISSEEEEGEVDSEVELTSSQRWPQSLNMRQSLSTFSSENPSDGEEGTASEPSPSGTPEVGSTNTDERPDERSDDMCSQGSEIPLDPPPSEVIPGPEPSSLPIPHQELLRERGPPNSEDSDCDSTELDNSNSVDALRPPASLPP

[7] = tested on: T2, Receptor-type tyrosine-protein kinase FLT3 (Homo sapiens), P36888 [D835Y]; test: Competitive binding affinity to FLT3 D835Y mutant (unknown origin) at 10 uM in presence of ATP relative to control
T2 sequence (whole entry): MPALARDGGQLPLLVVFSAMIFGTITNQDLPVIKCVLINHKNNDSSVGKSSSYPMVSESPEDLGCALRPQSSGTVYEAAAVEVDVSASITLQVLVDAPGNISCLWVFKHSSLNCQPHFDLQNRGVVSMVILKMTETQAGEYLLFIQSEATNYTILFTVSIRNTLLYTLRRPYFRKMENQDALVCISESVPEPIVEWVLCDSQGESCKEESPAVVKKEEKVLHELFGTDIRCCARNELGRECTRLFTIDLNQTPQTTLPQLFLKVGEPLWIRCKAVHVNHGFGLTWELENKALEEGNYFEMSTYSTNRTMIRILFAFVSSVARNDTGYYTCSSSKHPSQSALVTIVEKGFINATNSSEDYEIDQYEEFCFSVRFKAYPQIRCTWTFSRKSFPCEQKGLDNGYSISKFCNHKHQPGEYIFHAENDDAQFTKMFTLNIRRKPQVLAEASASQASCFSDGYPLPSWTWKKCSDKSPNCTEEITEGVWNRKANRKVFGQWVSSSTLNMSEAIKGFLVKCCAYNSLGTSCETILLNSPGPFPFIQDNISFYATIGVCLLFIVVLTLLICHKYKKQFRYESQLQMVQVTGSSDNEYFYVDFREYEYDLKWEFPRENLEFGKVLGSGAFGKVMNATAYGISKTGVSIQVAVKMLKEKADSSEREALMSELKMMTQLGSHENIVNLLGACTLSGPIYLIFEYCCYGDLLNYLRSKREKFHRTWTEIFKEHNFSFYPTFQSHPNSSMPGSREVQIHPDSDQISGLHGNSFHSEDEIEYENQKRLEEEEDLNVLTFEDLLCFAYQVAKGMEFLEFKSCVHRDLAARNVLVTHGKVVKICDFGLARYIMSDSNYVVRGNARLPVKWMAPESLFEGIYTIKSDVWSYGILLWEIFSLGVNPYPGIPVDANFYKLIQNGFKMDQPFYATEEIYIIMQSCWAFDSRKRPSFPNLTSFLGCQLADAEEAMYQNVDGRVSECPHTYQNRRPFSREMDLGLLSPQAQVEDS

[8] = target: Protein kinase C theta type (Homo sapiens) (UniProt Q04759); test: Competitive binding affinity to PRKCQ (unknown origin) at 10 uM in presence of ATP relative to control
Protein kinase C theta type (Homo sapiens), sequence (Q04759 whole entry, looked up): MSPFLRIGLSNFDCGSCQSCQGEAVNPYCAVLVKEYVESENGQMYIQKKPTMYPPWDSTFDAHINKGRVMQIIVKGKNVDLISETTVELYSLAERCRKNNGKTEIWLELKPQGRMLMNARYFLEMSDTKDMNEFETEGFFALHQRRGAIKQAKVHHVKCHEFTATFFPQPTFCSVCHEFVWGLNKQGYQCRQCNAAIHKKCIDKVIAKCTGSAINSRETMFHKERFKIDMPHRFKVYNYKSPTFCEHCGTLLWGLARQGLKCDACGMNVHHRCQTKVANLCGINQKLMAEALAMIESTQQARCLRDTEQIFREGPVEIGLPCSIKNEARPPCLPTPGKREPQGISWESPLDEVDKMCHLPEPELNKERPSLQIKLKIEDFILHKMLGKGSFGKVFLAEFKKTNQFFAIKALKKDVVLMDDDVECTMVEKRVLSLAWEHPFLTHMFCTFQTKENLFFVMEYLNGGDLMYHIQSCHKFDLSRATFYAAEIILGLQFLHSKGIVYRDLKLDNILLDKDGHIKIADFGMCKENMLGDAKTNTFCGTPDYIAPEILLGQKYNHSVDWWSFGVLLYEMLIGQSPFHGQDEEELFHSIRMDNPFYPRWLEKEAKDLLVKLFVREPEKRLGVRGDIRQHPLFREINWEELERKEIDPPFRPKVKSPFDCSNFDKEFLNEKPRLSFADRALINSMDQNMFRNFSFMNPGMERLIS

Mitogen-activated protein kinase kinase kinase 10 (Homo sapiens), sequence (Q02779 whole entry, looked up): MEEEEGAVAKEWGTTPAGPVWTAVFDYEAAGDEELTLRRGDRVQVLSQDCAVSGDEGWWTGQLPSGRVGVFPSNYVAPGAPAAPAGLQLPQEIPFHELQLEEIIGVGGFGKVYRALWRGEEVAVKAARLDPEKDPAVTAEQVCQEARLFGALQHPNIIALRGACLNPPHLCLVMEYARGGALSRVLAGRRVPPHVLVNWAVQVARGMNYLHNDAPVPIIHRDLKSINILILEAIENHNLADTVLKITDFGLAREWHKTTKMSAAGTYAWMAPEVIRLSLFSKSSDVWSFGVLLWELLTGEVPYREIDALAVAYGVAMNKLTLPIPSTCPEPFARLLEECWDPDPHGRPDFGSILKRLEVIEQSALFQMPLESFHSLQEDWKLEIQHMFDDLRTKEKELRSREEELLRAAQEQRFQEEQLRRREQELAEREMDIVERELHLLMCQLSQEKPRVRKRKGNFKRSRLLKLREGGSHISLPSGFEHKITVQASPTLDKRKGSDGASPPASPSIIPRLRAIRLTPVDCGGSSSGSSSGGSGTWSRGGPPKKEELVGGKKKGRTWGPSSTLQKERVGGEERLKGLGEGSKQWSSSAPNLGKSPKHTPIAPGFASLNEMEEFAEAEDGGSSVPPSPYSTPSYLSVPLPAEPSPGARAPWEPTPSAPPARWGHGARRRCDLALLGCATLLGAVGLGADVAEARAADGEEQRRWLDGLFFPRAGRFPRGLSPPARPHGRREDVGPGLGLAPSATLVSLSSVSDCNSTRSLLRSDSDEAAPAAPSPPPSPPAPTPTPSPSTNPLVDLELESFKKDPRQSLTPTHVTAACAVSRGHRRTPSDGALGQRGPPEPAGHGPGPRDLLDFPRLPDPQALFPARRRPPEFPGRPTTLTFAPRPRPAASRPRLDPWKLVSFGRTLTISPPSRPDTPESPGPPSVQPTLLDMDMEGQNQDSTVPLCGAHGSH

| Structure (SMILES) | inhibition [1] | inhibition [2] | inhibition [3] | inhibition [4] | inhibition [5] | inhibition [6] | inhibition [7] | inhibition [8] |
| --- | --- | --- | --- | --- | --- | --- | --- | --- |
| CS(=O)(=O)CCCOc1cccc2c1ccn2-c1ccnc(N[C@H]2CC[C@H](C(=O)N3CCC(O)CC3)CC2)n1 |  |  |  | > 85% |  |  |  |  |
| O[C@H]1CC[C@H](Nc2nccc(-c3n[nH]c4ccccc34)n2)CC1 |  |  |  | 100% |  |  | 100% |  |

Next, values leading:

| inhibition [1] | inhibition [2] | inhibition [3] | inhibition [4] | inhibition [5] | inhibition [6] | inhibition [7] | inhibition [8] | Structure (SMILES) |
| --- | --- | --- | --- | --- | --- | --- | --- | --- |
| < 50% | 78% | < 50% | 100% | < 50% | < 50% | 100% | < 50% | O[C@H]1CC[C@H](Nc2nccc(-n3ncc4ccccc43)n2)CC1 |
| < 50% | 83% | < 50% | 83% | < 50% | < 50% | < 50% | < 50% | O[C@H]1CC[C@H](Nc2nccc(-n3ccc4ccccc43)n2)CC1 |
| < 50% | 78% | 82% | 99% | < 50% | < 50% | 99% | < 50% | O[C@H]1CC[C@H](Nc2nccc(-n3nnc4ccccc43)n2)CC1 |
